Converted amounts (≈) assume the structure as drawn.
Assays:
Escherichia coli [1] = test: Resistance index, MIC for aminoglycosides-resistant Escherichia coli XL1-blue harboring pET9d expressing APH(3')-1a enzyme to MIC for Escherichia coli XL1-blue; assay type: functional
Outline: (§1)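 Ratio of MIC on the plasmid-bearing resistant strain to MIC on its background strain (pETSACG1 vs BL21; pET9d or pSF815 vs XL1 blue). MICs by NCCLS double microdilution from starting concentrations of 384 and 1.5 µg/mL, in duplicate, two to four experiments.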

Escherichia coli [2] = test: Antibacterial activity against Escherichia coli ATCC 25922 by double-microdilution method; assay type: functional
Escherichia coli [3] = test: Antibacterial activity against Escherichia coli BL21 by double-microdilution method; assay type: functional
Staphylococcus aureus = test: Antibacterial activity against methicillin-resistant Staphylococcus aureus ATCC 43300 by double-microdilution method; assay type: functional
Escherichia coli [4] = test: Resistance index, MIC for aminoglycosides-resistant Escherichia coli BL21 harboring pETSACG1 expressing APH(3')-3a enzyme to MIC for Escherichia coli BL21; assay type: functional; outline: as §1
Escherichia coli [5] = test: Antibacterial activity against Escherichia coli XL1-blue by double-microdilution method; assay type: functional
Escherichia coli [6] = test: Antibacterial activity against kanamycin-resistant Escherichia coli AG100A expressing aminoglycosides resistant APH(3')-1 enzyme by double-microdilution method; assay type: functional
Escherichia coli [7] = test: Resistance index, MIC for aminoglycosides-resistant Escherichia coli XL1-blue harboring pSF815 expressing AAC(6')-APH(2'') enzyme to MIC for Escherichia coli XL1-blue; assay type: functional; outline: as §1
Escherichia coli [8] = test: Antibacterial activity against aminoglycosides-resistant Escherichia coli XL1-blue harboring pSF815 expressing AAC(6')-APH(2'') enzyme by double-microdilution method; assay type: functional
Escherichia coli [9] = test: Antibacterial activity against kanamycin-resistant Escherichia coli AG100B expressing aminoglycosides resistant APH(3')-1 enzyme by double-microdilution method; assay type: functional
Escherichia coli [10] = test: Antibacterial activity against aminoglycosides-resistant Escherichia coli BL21 harboring pETSACG1 expressing APH(3')-3a enzyme by double-microdilution method; assay type: functional
Escherichia coli [11] = test: Antibacterial activity against Escherichia coli R477-100 by double-microdilution method; assay type: functional
Escherichia coli [12] = test: Antibacterial activity against aminoglycosides-resistant Escherichia coli XL1-blue harboring pET9d expressing APH(3')-1a enzyme by double-microdilution method; assay type: functional
Bacillus subtilis = test: Antibacterial activity against aminoglycosides-susceptible Bacillus subtilis ATCC 6633 by double-microdilution method; assay type: functional
Escherichia coli [13] = test: Inhibition of protein synthesis in Escherichia coli S30 extracts assessed as luciferase activity after 1 hr by coupled transcription/translation assay; assay type: functional
Outline: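 Coupled transcription/translation of the pBESTluc plasmid in E. coli S30 extract with varying compound concentrations, 37 °C for 60 min. Reactions were cooled on ice, diluted in Tris-phosphate pH 7.8 reagent, and luciferase luminescence was read immediately after substrate addition. IC50 came from concentration-response curves fitted to at least two independent experiments.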

[14] = Inhibition of Escherichia coli topoisomerase 4 assessed as reduction in supercoiled pBR322 DNA relaxation activity after 30 mins by electrophoresis; settings: read-out: IC50
Outline: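 E. coli TopoIV relaxation of supercoiled pBR322 in 40 mM HEPES-KOH pH 7.6 with 100 mM potassium glutamate, 10 mM Mg(OAc)₂, 10 mM DTT, 1 mM ATP and 50 µg/mL albumin. Incubated 37 °C for 30 min, stopped with EDTA, loading dye and chloroform/isoamyl alcohol, then run on 1% agarose. Supercoiled DNA percentage was quantified from gel images. IC50 is the 50% reduction versus drug-free control.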

[15] = Inhibition of Escherichia coli DNA gyrase assessed as reduction in relaxed pBR322 DNA supercoiling activity after 1 hr by electrophoresis; settings: read-out: IC50
Outline: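 Supercoiling of relaxed pBR322 (12.5 ng/µL) by E. coli DNA gyrase in 35 mM Tris-Cl pH 7.5 with 24 mM KCl, 4 mM MgCl₂, 2 mM DTT, 1.8 mM spermidine, 1 mM ATP, 6.5% glycerol and 0.1 mg/mL BSA. Incubated 37 °C for 1 h, stopped with loading dye plus chloroform/isoamyl alcohol, and resolved on 1% agarose. IC50 is the concentration halving activity versus drug-free control.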

Compound	Ratio (Escherichia coli [1])	MIC (Escherichia coli [2]) [µg/mL]	MIC (Escherichia coli [3]) [µg/mL]	MIC (Staphylococcus aureus) [µg/mL]	Ratio (Escherichia coli [4])	MIC (Escherichia coli [5]) [µg/mL]	MIC (Escherichia coli [6]) [µg/mL]	Ratio (Escherichia coli [7])	MIC (Escherichia coli [8]) [µg/mL]	MIC (Escherichia coli [9]) [µg/mL]	MIC (Escherichia coli [10]) [µg/mL]	MIC (Escherichia coli [11]) [µg/mL]	MIC (Escherichia coli [12]) [µg/mL]	MIC (Bacillus subtilis) [µg/mL]	IC50 (Escherichia coli [13])	IC50 [14] [µM]	IC50 [15] [µM]	IC50 (Escherichia coli [13]; Escherichia coli, 1 h, read-out: IC50) [µM]
NC[C@@H]1O[C@H](O[C@H]2[C@@H](O)[C@H](O[C@@H]3[C@@H](O)[C@H](N)C[C@H](N)[C@H]3O[C@H]3O[C@H](CN)[C@@H](O)[C@H](O)[C@H]3N)O[C@@H]2C(=O)NCc2cn(Cc3cccc(CN4CCN(c5cc6c(cc5F)c(=O)c(C(=O)O)cn6C5CC5)CC4)c3)nn2)[C@H](N)[C@@H](O)[C@@H]1O	1	6 (≈ 5.25 µM)	0.4 (≈ 0.35 µM)	6 (≈ 5.25 µM)	1	6 (≈ 5.25 µM)	0.75 (≈ 0.657 µM)	4	24 (≈ 21 µM)	12 (≈ 10.5 µM)	0.4 (≈ 0.35 µM)	6 (≈ 5.25 µM)	6 (≈ 5.25 µM)	3 (≈ 2.63 µM)				
NC[C@@H]1O[C@H](O[C@H]2[C@@H](O)[C@H](O[C@@H]3[C@@H](O)[C@H](N)C[C@H](N)[C@H]3O[C@H]3O[C@H](CN)[C@@H](O)[C@H](O)[C@H]3N)O[C@@H]2C(=O)NCc2cn(CCN3CCN(c4cc5c(cc4F)c(=O)c(C(=O)O)cn5C4CC4)CC3)nn2)[C@H](N)[C@@H](O)[C@@H]1O		6 (≈ 5.63 µM)		24 (≈ 22.5 µM)			1.5 (≈ 1.41 µM)			12 (≈ 11.3 µM)		12 (≈ 11.3 µM)		3 (≈ 2.81 µM)				
NC[C@@H]1O[C@H](O[C@H]2[C@@H](O)[C@H](O[C@@H]3[C@@H](O)[C@H](N)C[C@H](N)[C@H]3O[C@H]3O[C@H](CN)[C@@H](O)[C@H](O)[C@H]3N)O[C@@H]2C(=O)Nc2ccc(-c3cn(CCCCN4CCN(c5cc6c(cc5F)c(=O)c(C(=O)O)cn6C5CC5)CC4)nn3)cc2)[C@H](N)[C@@H](O)[C@@H]1O		6 (≈ 5.19 µM)		24 (≈ 20.8 µM)			1.5 (≈ 1.3 µM)			24 (≈ 20.8 µM)		12 (≈ 10.4 µM)		6 (≈ 5.19 µM)				
NC[C@@H]1O[C@H](O[C@H]2[C@@H](O)[C@H](O[C@@H]3[C@@H](O)[C@H](N)C[C@H](N)[C@H]3O[C@H]3O[C@H](CN)[C@@H](O)[C@H](O)[C@H]3N)O[C@@H]2C(=O)Nc2ccc(-c3cn(CCCCCN4CCN(c5cc6c(cc5F)c(=O)c(C(=O)O)cn6C5CC5)CC4)nn3)cc2)[C@H](N)[C@@H](O)[C@@H]1O		6 (≈ 5.13 µM)		48 (≈ 41 µM)			1.5 (≈ 1.28 µM)			24 (≈ 20.5 µM)		12 (≈ 10.3 µM)		12 (≈ 10.3 µM)				
NC[C@@H]1O[C@H](O[C@H]2[C@@H](O)[C@H](O[C@@H]3[C@@H](O)[C@H](N)C[C@H](N)[C@H]3O[C@H]3O[C@H](CN)[C@@H](O)[C@H](O)[C@H]3N)O[C@@H]2C(=O)NCc2cn(CCOCCN3CCN(c4cc5c(cc4F)c(=O)c(C(=O)O)cn5C4CC4)CC3)nn2)[C@H](N)[C@@H](O)[C@@H]1O		6 (≈ 5.4 µM)		24 (≈ 21.6 µM)			1.5 (≈ 1.35 µM)			12 (≈ 10.8 µM)		12 (≈ 10.8 µM)		12 (≈ 10.8 µM)				
O=C(O)c1cn(C2CC2)c2cc(N3CCNCC3)c(F)cc2c1=O [CIPROFLOXACIN]			< 0.005	0.2 (≈ 0.604 µM)			< 0.005							0.02 (≈ 0.0604 µM)	Not Active	10.8	1.3	
NC[C@@H]1O[C@H](O[C@H]2[C@@H](O)[C@H](O[C@@H]3[C@@H](O)[C@H](N)C[C@H](N)[C@H]3O[C@H]3O[C@H](CN)[C@@H](O)[C@H](O)[C@H]3N)O[C@@H]2C(=O)NCc2cn(CCCN3CCN(c4cc5c(cc4F)c(=O)c(C(=O)O)cn5C4CC4)CC3)nn2)[C@H](N)[C@@H](O)[C@@H]1O		6 (≈ 5.55 µM)		48 (≈ 44.4 µM)			1.5 (≈ 1.39 µM)			12 (≈ 11.1 µM)		12 (≈ 11.1 µM)		6 (≈ 5.55 µM)				
NC[C@@H]1O[C@H](O[C@H]2[C@@H](O)[C@H](O[C@@H]3[C@@H](O)[C@H](N)C[C@H](N)[C@H]3O[C@H]3O[C@H](CN)[C@@H](O)[C@H](O)[C@H]3N)O[C@@H]2C(=O)Nc2ccc(-c3cn(CCCCCCN4CCN(c5cc6c(cc5F)c(=O)c(C(=O)O)cn6C5CC5)CC4)nn3)cc2)[C@H](N)[C@@H](O)[C@@H]1O		6 (≈ 5.07 µM)		48 (≈ 40.5 µM)			1.5 (≈ 1.27 µM)			12 (≈ 10.1 µM)		6 (≈ 5.07 µM)		12 (≈ 10.1 µM)				
NC[C@@H]1O[C@H](O[C@H]2[C@@H](O)[C@H](O[C@@H]3[C@@H](O)[C@H](N)C[C@H](N)[C@H]3O[C@H]3O[C@H](CN)[C@@H](O)[C@H](O)[C@H]3N)O[C@@H]2C(=O)Nc2ccc(-c3cn(CCN4CCN(c5cc6c(cc5F)c(=O)c(C(=O)O)cn6C5CC5)CC4)nn3)cc2)[C@H](N)[C@@H](O)[C@@H]1O		6 (≈ 5.32 µM)		48 (≈ 42.5 µM)			0.75 (≈ 0.665 µM)			24 (≈ 21.3 µM)		12 (≈ 10.6 µM)		6 (≈ 5.32 µM)				
NC[C@@H]1O[C@H](O[C@H]2[C@@H](O)[C@H](O[C@@H]3[C@@H](O)[C@H](N)C[C@H](N)[C@H]3O[C@H]3O[C@H](CN)[C@@H](O)[C@H](O)[C@H]3N)O[C@@H]2C(=O)Nc2ccc(-c3cn(Cc4cccc(CN5CCN(c6cc7c(cc6F)c(=O)c(C(=O)O)cn7C6CC6)CC5)c4)nn3)cc2)[C@H](N)[C@@H](O)[C@@H]1O		12 (≈ 9.96 µM)		12 (≈ 9.96 µM)			1.5 (≈ 1.25 µM)			12 (≈ 9.96 µM)		6 (≈ 4.98 µM)		6 (≈ 4.98 µM)				
NC[C@@H]1O[C@H](O[C@H]2[C@@H](O)[C@H](O[C@@H]3[C@@H](O)[C@H](N)C[C@H](N)[C@H]3O[C@H]3O[C@H](CN)[C@@H](O)[C@H](O)[C@H]3N)O[C@@H]2C(=O)Nc2ccc(-c3cn(CC(O)CN4CCN(c5cc6c(cc5F)c(=O)c(C(=O)O)cn6C5CC5)CC4)nn3)cc2)[C@H](N)[C@@H](O)[C@@H]1O (stereo not given in full)		3 (≈ 2.59 µM)		24 (≈ 20.7 µM)			0.75 (≈ 0.648 µM)			6 (≈ 5.18 µM)		6 (≈ 5.18 µM)		6 (≈ 5.18 µM)		0.58	0.073	2.2
NC[C@@H]1O[C@H](O[C@H]2[C@@H](O)[C@H](O[C@@H]3[C@@H](O)[C@H](N)C[C@H](N)[C@H]3O[C@H]3O[C@H](CN)[C@@H](O)[C@H](O)[C@H]3N)O[C@@H]2C(=O)Nc2ccc(-c3cn(CCOCCN4CCN(c5cc6c(cc5F)c(=O)c(C(=O)O)cn6C5CC5)CC4)nn3)cc2)[C@H](N)[C@@H](O)[C@@H]1O		12 (≈ 10.2 µM)		24 (≈ 20.5 µM)			1.5 (≈ 1.28 µM)			12 (≈ 10.2 µM)		24 (≈ 20.5 µM)		12 (≈ 10.2 µM)				
NC[C@@H]1O[C@H](O[C@H]2[C@@H](O)[C@H](O[C@@H]3[C@@H](O)[C@H](N)C[C@H](N)[C@H]3O[C@H]3O[C@H](CN)[C@@H](O)[C@H](O)[C@H]3N)O[C@@H]2C(=O)Nc2ccc(-c3cn(CCCN4CCN(c5cc6c(cc5F)c(=O)c(C(=O)O)cn6C5CC5)CC4)nn3)cc2)[C@H](N)[C@@H](O)[C@@H]1O		3 (≈ 2.63 µM)		48 (≈ 42 µM)			1.5 (≈ 1.31 µM)			12 (≈ 10.5 µM)		6 (≈ 5.25 µM)		6 (≈ 5.25 µM)				
NC[C@@H]1O[C@H](O[C@H]2[C@@H](O)[C@H](O[C@@H]3[C@@H](O)[C@H](N)C[C@H](N)[C@H]3O[C@H]3O[C@H](CN)[C@@H](O)[C@H](O)[C@H]3N)O[C@@H]2C(=O)NCc2cn(CCCCCN3CCN(c4cc5c(cc4F)c(=O)c(C(=O)O)cn5C4CC4)CC3)nn2)[C@H](N)[C@@H](O)[C@@H]1O		6 (≈ 5.41 µM)		48 (≈ 43.3 µM)			1.5 (≈ 1.35 µM)			24 (≈ 21.7 µM)		24 (≈ 21.7 µM)		12 (≈ 10.8 µM)				
NC[C@@H]1O[C@H](O[C@H]2[C@@H](O)[C@H](O[C@@H]3[C@@H](O)[C@H](N)C[C@H](N)[C@H]3O[C@H]3O[C@H](CN)[C@@H](O)[C@H](O)[C@H]3N)O[C@@H]2C(=O)NCc2cn(Cc3ccc(CN4CCN(c5cc6c(cc5F)c(=O)c(C(=O)O)cn6C5CC5)CC4)cc3)nn2)[C@H](N)[C@@H](O)[C@@H]1O	1	6 (≈ 5.25 µM)	0.4 (≈ 0.35 µM)	3 (≈ 2.63 µM)	1	6 (≈ 5.25 µM)	1.5 (≈ 1.31 µM)	1	6 (≈ 5.25 µM)	12 (≈ 10.5 µM)	0.4 (≈ 0.35 µM)	6 (≈ 5.25 µM)	6 (≈ 5.25 µM)	3 (≈ 2.63 µM)				
